ChEMBL document CHEMBL4689842, “EUbOPEN Chemogenomics Library wave 1” (2021)

System: U2OS
Assay: Multiplex assay against U2OS
Assay type: toxicity, cell-based
Conditions: human
Outline: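 Values for tubulin, mitochondrial-mass and membrane-permeability phenotypes are per cents of cells with healthy nuclei. These cells were identified by CellPathfinder machine-learning gating of live cells that had been stained at seeding with Hoechst33342, BioTracker Green Microtubule Cytoskeleton Dye, MitoTracker Red and Annexin V Alexa Fluor 680 and imaged on a CQ1 microscope at 37°C and 5% CO2 after compound addition. The gating first set Hoechst high-intensity objects apart from normal cells, then split normal cells into healthy, pyknosed or fragmented nuclei, and pyknosed cells into mitotic or apoptotic.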

[1] = 12 h, 1 µM, compound concentration 1 uM, replicate 1
[2] = 12 h, 1 µM, compound concentration 1 uM, replicate 2
[3] = 12 h, 10 µM, compound concentration 10 uM, replicate 1
[4] = 12 h, 10 µM, compound concentration 10 uM, replicate 2
[5] = 24 h, 1 µM, compound concentration 1 uM, replicate 1
[6] = 24 h, 1 µM, compound concentration 1 uM, replicate 2
[7] = 24 h, 10 µM, compound concentration 10 uM, replicate 1
[8] = 24 h, 10 µM, compound concentration 10 uM, replicate 2
[9] = 48 h, 1 µM, compound concentration 1 uM, replicate 1
[10] = 48 h, 1 µM, compound concentration 1 uM, replicate 2
[11] = 48 h, 10 µM, compound concentration 10 uM, replicate 1
[12] = 48 h, 10 µM, compound concentration 10 uM, replicate 2

CN1CCC[C@@H]1CCO[C@](C)(c1ccccc1)c1ccc(Cl)cc1.O=C(O)/C=C/C(=O)O [CLEMASTINE FUMARATE]
Population Apoptotic (%) [1]: 50% | Population Fragmented Nuclei (%) [1]: 12% | Population Healthy Nuclei (%) [1]: 72% | Population Hoechst High Intensity Objects (%) [1]: 11% | Population Membrane Permeable-Phenotype (%) [1]: 5% | Population Mitochondria Different-Phenotype (%) [1]: 18% | Population Mitotic Cells (%) [1]: 50% | Population Normal (%) [1]: 88% | Population Pyknosed Nuclei (%) [1]: 14% | Population Tubulin-Different-Phenotype (%) [1]: 12% | Total Cell Count [1]: 108 | Population Fragmented Nuclei (%) [2]: 15% | Population Healthy Nuclei (%) [2]: 76% | Population Hoechst High Intensity Objects (%) [2]: 1% | Population Membrane Permeable-Phenotype (%) [2]: 3% | Population Mitochondria Different-Phenotype (%) [2]: 6% | Population Normal (%) [2]: 98% | Population Pyknosed Nuclei (%) [2]: 7% | Population Tubulin-Different-Phenotype (%) [2]: 3% | Total Cell Count [2]: 78 | Population Apoptotic (%) [3]: 50% | Population Fragmented Nuclei (%) [3]: 24% | Population Hoechst High Intensity Objects (%) [3]: 18% | Population Membrane Permeable-Phenotype (%) [3]: 13% | Population Mitochondria Different-Phenotype (%) [3]: 97% | Population Mitotic Cells (%) [3]: 50% | Population Normal (%) [3]: 81% | Population Pyknosed Nuclei (%) [3]: 34% | Population Tubulin-Different-Phenotype (%) [3]: 83% | Total Cell Count [3]: 127 | Population Apoptotic (%) [4]: 85% | Population Fragmented Nuclei (%) [4]: 19% | Population Healthy Nuclei (%) [4]: 41% | Population Hoechst High Intensity Objects (%) [4]: 21% | Population Membrane Permeable-Phenotype (%) [4]: 6% | Population Mitochondria Different-Phenotype (%) [4]: 86% | Population Mitotic Cells (%) [4]: 14% | Population Normal (%) [4]: 78% | Population Pyknosed Nuclei (%) [4]: 38% | Population Tubulin-Different-Phenotype (%) [4]: 40% | Total Cell Count [4]: 46 | Population Apoptotic (%) [5]: 55% | Population Fragmented Nuclei (%) [5]: 7% | Population Healthy Nuclei (%) [5]: 85% | Population Hoechst High Intensity Objects (%) [5]: 6% | Population Membrane Permeable-Phenotype (%) [5]: 5% | Population Mitochondria Different-Phenotype (%) [5]: 9% | Population Mitotic Cells (%) [5]: 44% | Population Normal (%) [5]: 93% | Population Pyknosed Nuclei (%) [5]: 7% | Population Tubulin-Different-Phenotype (%) [5]: 13% | Total Cell Count [5]: 135 | Population Apoptotic (%) [6]: 18% | Population Fragmented Nuclei (%) [6]: 14% | Population Healthy Nuclei (%) [6]: 70% | Population Hoechst High Intensity Objects (%) [6]: 0% | Population Mitochondria Different-Phenotype (%) [6]: 13% | Population Mitotic Cells (%) [6]: 81% | Population Normal (%) [6]: 99% | Population Pyknosed Nuclei (%) [6]: 15% | Population Tubulin-Different-Phenotype (%) [6]: 6% | Total Cell Count [6]: 107 | Population Apoptotic (%) [7]: 64% | Population Fragmented Nuclei (%) [7]: 33% | Population Healthy Nuclei (%) [7]: 35% | Population Hoechst High Intensity Objects (%) [7]: 10% | Population Membrane Permeable-Phenotype (%) [7]: 21% | Population Mitochondria Different-Phenotype (%) [7]: 100% | Population Mitotic Cells (%) [7]: 35% | Population Normal (%) [7]: 90% | Population Pyknosed Nuclei (%) [7]: 31% | Population Tubulin-Different-Phenotype (%) [7]: 68% | Total Cell Count [7]: 120 | Population Apoptotic (%) [8]: 76% | Population Fragmented Nuclei (%) [8]: 21% | Population Healthy Nuclei (%) [8]: 36% | Population Hoechst High Intensity Objects (%) [8]: 12% | Population Membrane Permeable-Phenotype (%) [8]: 26% | Population Mitochondria Different-Phenotype (%) [8]: 86% | Population Mitotic Cells (%) [8]: 23% | Population Normal (%) [8]: 87% | Population Pyknosed Nuclei (%) [8]: 41% | Population Tubulin-Different-Phenotype (%) [8]: 26% | Total Cell Count [8]: 47 | Population Apoptotic (%) [9]: 38% | Population Hoechst High Intensity Objects (%) [9]: 3% | Population Membrane Permeable-Phenotype (%) [9]: 4% | Population Mitochondria Different-Phenotype (%) [9]: 11% | Population Mitotic Cells (%) [9]: 61% | Population Normal (%) [9]: 96% | Population Pyknosed Nuclei (%) [9]: 10% | Population Tubulin-Different-Phenotype (%) [9]: 6% | Total Cell Count [9]: 184 | Population Apoptotic (%) [10]: 31% | Population Fragmented Nuclei (%) [10]: 5% | Population Healthy Nuclei (%) [10]: 84% | Population Hoechst High Intensity Objects (%) [10]: 1% | Population Membrane Permeable-Phenotype (%) [10]: 5% | Population Mitochondria Different-Phenotype (%) [10]: 13% | Population Mitotic Cells (%) [10]: 68% | Population Normal (%) [10]: 98% | Population Pyknosed Nuclei (%) [10]: 9% | Population Tubulin-Different-Phenotype (%) [10]: 15% | Total Cell Count [10]: 164 | Population Apoptotic (%) [11]: 83% | Population Fragmented Nuclei (%) [11]: 33% | Population Healthy Nuclei (%) [11]: 25% | Population Hoechst High Intensity Objects (%) [11]: 11% | Population Membrane Permeable-Phenotype (%) [11]: 3% | Population Mitochondria Different-Phenotype (%) [11]: 80% | Population Mitotic Cells (%) [11]: 16% | Population Normal (%) [11]: 88% | Population Pyknosed Nuclei (%) [11]: 41% | Population Tubulin-Different-Phenotype (%) [11]: 50% | Total Cell Count [11]: 117 | Population Apoptotic (%) [12]: 54% | Population Fragmented Nuclei (%) [12]: 25% | Population Healthy Nuclei (%) [12]: 46% | Population Hoechst High Intensity Objects (%) [12]: 15% | Population Membrane Permeable-Phenotype (%) [12]: 44% | Population Mitochondria Different-Phenotype (%) [12]: 72% | Population Mitotic Cells (%) [12]: 45% | Population Normal (%) [12]: 84% | Population Pyknosed Nuclei (%) [12]: 28% | Population Tubulin-Different-Phenotype (%) [12]: 55% | Total Cell Count [12]: 46
